Assay results from paper PMC3355950 (The Journal of Neuroscience, 2012).

Columns and labels:
Format in all cases: cell-based
[1] = biological target: GluN1/GluN2A V783S (Rattus norvegicus, UniProt P35439+Q00959, V783S); test: Two-electrode voltage-clamp recordings, Xenopus oocytes; conditions: 100 μM glutamate + 3 μM glycine
[2] = biological target: GluN1/2A-(2D S1) (Rattus norvegicus, UniProt P35439+Q00959, A414R/D421P/DELINS438-452SQLNRTHSPPPDAPRPE/E427G/I408V/I422A/K454R/K466R/K472G/L425I/N404Q/N432D/N490D/N491G/R469H/S407T/S468A/S538A/T426S/T433S/T474S/V409A/V430I/V471I/V489I/V501F/V506D/V509I/V521I); test: Two-electrode voltage-clamp recordings, Xenopus oocytes; conditions: 100 μM glutamate + 3 μM glycine
Summary of the method: (§1)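 cRNA from linearized constructs injected into female Xenopus laevis oocytes. Two-electrode voltage clamp done 3–4 d later at 23°C, holding at −40 mV, in 90 NaCl, 1 KCl, 10 HEPES, 0.5 BaCl₂, 0.01 EDTA (mM), pH 7.4. […] Max inhibition is (control − residual at saturating compound)/control.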

[3] = biological target: GluN1/GluN2A E789A (Rattus norvegicus, UniProt P35439+Q00959, E789A); test: Two-electrode voltage-clamp recordings, Xenopus oocytes; conditions: 100 μM glutamate + 3 μM glycine
[4] = biological target: GluN1/GluN2D (Rattus norvegicus, UniProt P35439+Q62645); test: Two-electrode voltage-clamp recordings, Xenopus oocytes; conditions: 100 μM glutamate + 3 μM glycine; N.E. = no effect at 10 μM TCN-201
Summary of the method: as §1

[5] = biological target: GluN1/2A-(2D ATD) (Rattus norvegicus, UniProt P35439+Q00959+Q62645, A388P/C399P/D398Q/D403T/E353D/E371T/E400V/G345N/H358N/H387Y/K346R/K368R/K374V/K377S/K394G/L348Y/N367T/N380Q/N404Q/P391S/P401D/Q356L/R360S/R386K/S384R/S395R/S397L/T351N/V365S/V389L/Y355F); test: Two-electrode voltage-clamp recordings, Xenopus oocytes; conditions: 100 μM glutamate plus 30 μM glycine; vs GluN1/GluN2A
[6] = biological target: GluN1/2A-(2D D2) (Rattus norvegicus, UniProt P35439+Q00959, D675E/D715E/F680L/F708Y/G712R/G740R/H674Q/I755V/K668R/K738M/N696S/Q661T/Q703S/R681K/R692K/R711P/R741K/S677Y/S719Q/T663S/T706V/T722A/V718T/Y676Q/Y700D/Y754K); test: as above; conditions: 100 μM glutamate plus 30 μM glycine
[7] = biological target: GluN1/GluN2A T793R (Rattus norvegicus, UniProt P35439+Q00959, T793R); test: as above; conditions: 100 μM glutamate + 3 μM glycine
[8] = biological target: GluN1/GluN2A M788I (Rattus norvegicus, UniProt P35439+Q00959, M788I); test: as above; conditions: 100 μM glutamate + 3 μM glycine
[9] = biological target: GluN1/GluN2A V783H (Rattus norvegicus, UniProt P35439+Q00959, V783H); test: as above; conditions: 100 μM glutamate + 3 μM glycine
[10] = biological target: GluN1/GluN2A L777A (Rattus norvegicus, UniProt P35439+Q00959, L777A); test: as above; conditions: 100 μM glutamate + 3 μM glycine
[11] = biological target: GluN1/2A-(2D D1) (Rattus norvegicus, UniProt P35439+Q00959, A414R/D421P/DELINS438-452SQLNRTHSPPPDAPRPE/E427G/E790M/G786D/I408V/I422A/K454R/K466R/K472G/L425I/M788I/N404Q/N432D/N490D/N491G/P770R/Q766H/Q774P/R469H/S407T/S468A/S538A/T426S/T433S/T474S/T793R/T797S/V409A/V430I/V471I/V489I/V501F/V506D/V509I/V521I/V783L); test: as above; conditions: 100 μM glutamate plus 30 μM glycine
[12] = biological target: GluN1/2A-(2D S1+S2) (Rattus norvegicus, UniProt P35439+Q00959, A414R/D421P/D675E/D715E/DELINS438-452SQLNRTHSPPPDAPRPE/E427G/E790M/F680L/F708Y/G712R/G740R/G786D/H674Q/I408V/I422A/I755V/K454R/K466R/K472G/K668R/K738M/L425I/M788I/N404Q/N432D/N490D/N491G/N696S/P770R/Q661T/Q703S/Q766H/Q774P/R469H/R681K/R692K/R711P/R741K/S407T/S468A/S538A/S677Y/S719Q/S758T/T426S/T433S/T474S/T663S/T706V/T722A/T793R/T797S/V409A/V430I/V471I/V489I/V501F/V506D/V509I/V521I/V718T/V783L/Y676Q/Y700D/Y754K); test: as above; conditions: 100 μM glutamate plus 30 μM glycine
[13] = biological target: GluN1/GluN2A (Rattus norvegicus, UniProt P35439+Q00959); test: Whole-cell voltage-clamp recordings, HEK293 cells, rapid solution exchange; conditions: for % fast / τfast / τslow: brief application (10 ms) of 1000 μM glycine
Summary of the method: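 HEK293 cells were plated on poly-D-lysine coverslips about 48 h ahead and calcium-phosphate cotransfected with GluN1, GluN2A and GFP (1:1:1). 200 μM D,L-APV and 200 μM 7-chlorokynurenic acid were added after transfection. Whole-cell recording was done about 24 h later at −60 mV and 23°C on lifted cells with piezo-driven theta-glass exchange.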

[14] = 50 μM glutamate, antagonist 0.1 μM
[15] = 50 μM glutamate, antagonist 0.3 μM
[16] = 50 μM glutamate, antagonist 1 μM

Chain of GluN1/GluN2D (Q62645 28-1323, other chains not shown): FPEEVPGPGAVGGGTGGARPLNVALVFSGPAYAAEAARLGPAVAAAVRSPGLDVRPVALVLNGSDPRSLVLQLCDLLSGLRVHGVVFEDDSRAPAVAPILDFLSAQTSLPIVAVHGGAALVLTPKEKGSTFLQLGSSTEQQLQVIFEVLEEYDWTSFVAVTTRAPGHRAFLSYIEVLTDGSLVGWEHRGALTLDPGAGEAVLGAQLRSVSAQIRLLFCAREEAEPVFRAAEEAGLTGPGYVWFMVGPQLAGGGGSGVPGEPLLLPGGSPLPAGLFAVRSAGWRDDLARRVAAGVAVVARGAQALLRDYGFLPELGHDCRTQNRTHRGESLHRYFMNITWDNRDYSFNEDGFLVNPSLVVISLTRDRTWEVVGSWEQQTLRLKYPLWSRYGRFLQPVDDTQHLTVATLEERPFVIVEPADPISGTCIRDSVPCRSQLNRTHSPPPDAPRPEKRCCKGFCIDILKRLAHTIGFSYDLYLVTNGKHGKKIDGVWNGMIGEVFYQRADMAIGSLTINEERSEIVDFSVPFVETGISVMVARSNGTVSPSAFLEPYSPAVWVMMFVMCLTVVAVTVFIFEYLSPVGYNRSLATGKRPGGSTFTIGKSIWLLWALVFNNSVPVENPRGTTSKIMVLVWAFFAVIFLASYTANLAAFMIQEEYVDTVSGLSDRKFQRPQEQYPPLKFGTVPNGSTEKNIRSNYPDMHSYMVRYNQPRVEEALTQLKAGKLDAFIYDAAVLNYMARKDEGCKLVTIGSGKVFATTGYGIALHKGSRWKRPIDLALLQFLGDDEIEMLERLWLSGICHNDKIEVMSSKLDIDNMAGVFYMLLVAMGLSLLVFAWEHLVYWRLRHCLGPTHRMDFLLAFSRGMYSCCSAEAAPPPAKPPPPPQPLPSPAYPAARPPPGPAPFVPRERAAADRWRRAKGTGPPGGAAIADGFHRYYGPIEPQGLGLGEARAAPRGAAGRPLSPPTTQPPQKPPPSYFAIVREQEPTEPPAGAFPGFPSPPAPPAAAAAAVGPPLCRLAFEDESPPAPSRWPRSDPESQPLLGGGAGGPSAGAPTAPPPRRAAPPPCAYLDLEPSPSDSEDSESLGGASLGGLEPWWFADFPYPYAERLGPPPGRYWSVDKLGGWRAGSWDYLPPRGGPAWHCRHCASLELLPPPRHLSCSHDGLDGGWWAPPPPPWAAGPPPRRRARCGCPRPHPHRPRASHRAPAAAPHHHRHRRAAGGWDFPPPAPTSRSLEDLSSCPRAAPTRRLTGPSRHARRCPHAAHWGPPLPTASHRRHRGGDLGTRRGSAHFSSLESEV

- TCN-201 activity Max. % inhibition [1]: 89 ± 3%
- TCN-201 activity nH [1]: 1.4
- TCN-201 activity IC50 [2]: did not affect TCN-201 sensitivity
- TCN-201 activity Max. % inhibition [2]: 97 ± 1%
- TCN-201 activity nH [2]: 1.5
- TCN-201 activity Max. % inhibition [3]: 96 ± 1%
- TCN-201 activity nH [3]: 1.4
- TCN-201 activity IC50 [4]: did not inhibit and N.E.
- Inhibition by 3 μM TCN-201 [5]: did not reduce inhibition
- Inhibition by 3 μM TCN-201 [6]: some TCN-201 activity was retained
- TCN-201 activity Max. % inhibition [7]: 94 ± 2%
- TCN-201 activity nH [7]: 2.2
- TCN-201 activity Max. % inhibition [8]: 79 ± 3%
- TCN-201 activity nH [8]: 1.3
- TCN-201 activity Max. % inhibition [9]: 93 ± 4%
- TCN-201 activity nH [9]: 0.9
- TCN-201 activity Max. % inhibition [10]: 98 ± 1%
- TCN-201 activity nH [10]: 1.2
- Inhibition by 3 μM TCN-201 [11]: eliminated TCN-201 inhibition
- Inhibition by 3 μM TCN-201 [12]: abolished
- τinhibition ([13]; 3 μM TCN-201 in the presence of both glutamate (50 μM) and glycine (10 μM)): 3.4 ± 0.2 s
- τinhibition (time constant for TCN-201 binding) ([13]; 3 μM TCN-201 pre-incubated in the absence of any agonists): 3.5 ± 0.3 s
- τinhibition ([13]; 3 μM TCN-201 pre-incubated with glutamate alone (50 μM)): 1.1 ± 0.1 s
- TCN-201 binding / τinhibition ([13]; 3 μM TCN-201 pre-incubated with glycine alone (10 μM)): Minimal binding
- τweighted for glycine deactivation ([13]; brief (10 ms) 1 mM glycine, 50 μM glutamate, 1 μM TCN-201): 27 ± 2 ms
- % fast [13, 14]: 74 ± 2%
- τfast [13, 14]: 20 ± 1 ms
- τslow [13, 14]: 131 ± 7 ms
- % fast [13, 15]: 82 ± 1%
- τfast [13, 15]: 18 ± 1 ms
- τslow [13, 15]: 123 ± 11 ms
- % fast [13, 16]: 89 ± 2%
- τfast [13, 16]: 16 ± 2 ms
- τslow [13, 16]: 116 ± 19 ms
- τweighted for glycine deactivation vs absence of TCN-201 ([13]; long (5 seconds) 1 mM glycine, 50 μM glutamate): no significant difference
- deactivation time constant, mono-exponential fit (τslow) ([13]; long application (5 seconds) of 1000 μM glycine, 50 μM glutamate, antagonist 0.3 μM): 124 ± 12 ms
Structure (SMILES): O=C(NNC(=O)c1ccc(CNS(=O)(=O)c2ccc(F)c(Cl)c2)cc1)c1ccccc1 [TCN-201, 3-chloro-4-fluoro-N-[(4-[(2-(phenylcarbonyl)hydrazino)carbonyl]phenyl)methyl]-benzenesulfonamide]
